Activity calls are given as the source filed them. The calls are words filed in the database; no cut-off is given here.
How the values were obtained:
[1] = target: Cannabinoid receptor 1 (Mus musculus) (UniProt P47746); test: Agonist activity at CB1 receptor in mouse N1E-115 cells assessed as increase in ERK1/2 phosphorylation after 10 mins by Western blot analysis; type: cell-based
Procedure, shortened: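 N1E-115 cells were grown in high-glucose DMEM with 10% FBS at 37 °C, 5% CO2. They were exposed for 10 min to compounds in D-PBS with 1% DMSO, then lysed at 4 °C. P-ERK 1/2 was measured by western blot at 40 µg total protein and expressed as percentage of vehicle. Five independent experiments; one-way ANOVA.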

[2] = target: Cannabinoid receptor 1 (Mus musculus) (UniProt P47746); test: Neutral antagonist activity at CB1 receptor in albino CD1 mouse vas deferens assessed as rightward shift in WIN 55,212-2 concentration response curve for electrically evoked contractions at 0.1 to 10 uM treated 20 mins before first addition of WIN 55,212-2
Procedure, shortened: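 Vas deferens from male albino CD1 mice, electrically stimulated as for twitch studies, in Krebs-Henseleit at 37 °C. Compound at a fixed concentration (0.1, 1 or 10 μM; DMSO ≤0.1%) was added 20 min before cumulative WIN 55,212-2. Inhibition of twitches was expressed as percentage of the pre-WIN amplitude; mean ± SEM.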

Mus musculus [3] = organism: Mus musculus; test: Selectivity ratio of Ki for CB1 receptor in CD1 mouse brain membrane without cerebellum to Ki for CB2 receptor in CD1 mouse spleen membrane; type: cell membranes
Cannabinoid receptor 1 = Cannabinoid receptor 1 (Mus musculus, UniProt P47746); test: Displacement of [3H]CP55940 from CB1 receptor in CD1 mouse brain membrane without cerebellum by liquid scintillation counting analysis; type: cell membranes
[4] = target: Cannabinoid receptor 1 (Mus musculus) (UniProt P47746); test: Neutral antagonist activity at CB1 receptor in mouse N1E-115 cells assessed as inhibition of WIN 55,212-2-induced ERK1/2 phosphorylation at 1 uM treated 5 mins prior to WIN 55,212-2 challenge by Western blot analysis; type: cell-based
Procedure, shortened: (§1)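 N1E-115 cells were pretreated for 5 min with compound (0.1-1.0 μM; dissolved in D-PBS with 1% DMSO), then exposed for 10 min to WIN55,212-2 (25 nM). Lysates (40 µg total protein) were western blotted for P-ERK 1/2 and expressed as percentage of vehicle. Five independent experiments; one-way ANOVA.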

Cannabinoid receptor 2 = Cannabinoid receptor 2 (Mus musculus, UniProt P47936); test: Displacement of [3H]CP55940 from CB2 receptor in CD1 mouse spleen membrane by liquid scintillation counting analysis; type: cell membranes
[5] = target: Cannabinoid receptor 1 (Mus musculus) (UniProt P47746); test: Intrinsic activity at CB1 receptor in albino CD1 mouse vas deferens assessed as increase in amplitude of electrically evoked contractions at 0.1 to 100 uM
Procedure, shortened: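 Vas deferens from male albino CD1 mice (30-40 g) was held at 0.5 g tension in Krebs-Henseleit at 37 °C, gassed with 95% O2/5% CO2. Twitches were evoked by 0.5-s trains of three 0.5-ms pulses at 110% maximal voltage, 0.1 Hz. Compounds (DMSO ≤0.1%) were added once responses were reproducible. Contraction amplitude was compared with control; mean ± SEM, n=5; ANOVA with Bonferroni test.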

[6] = target: Cannabinoid receptor 1 (Homo sapiens) (UniProt P21554); test: Intrinsic activity at human recombinant CB1 receptor transfected in CHO cells assessed as effect on [35S]GTPgammaS binding up to 0.1 uM after 1 hr by liquid scintillation spectrometry; type: functional, cell-based
Procedure, shortened: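 […] used CHO cells expressing human recombinant CB1, incubated with [³⁵S]GTPγS and a range of compound concentrations alone for 1 h at 37 °C. The reaction was stopped with ice-cold Tris/BSA, filtered on glass-fibre filters and read by liquid scintillation spectrometry. Data are percentage stimulation over basal, mean ± SEM of five experiments.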

Mus musculus [7] = test: Reduction of food intake in fasted C57Bl6/J mouse at 10 to 20 mg/kg, ip administered 15 mins prior to food presentation measured after 1 to 3 hrs; type: functional, organism-based
Procedure, shortened: (§2)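 Male-unspecified C57Bl6/J mice (20-25 g) were housed singly on a reverse light-dark cycle and fasted 18 h. Compounds in saline with 2.5% Tween 80 and 2.5% ethanol, or vehicle, were given ip; food was presented 15 min later. Intake was recorded over 3 h. Mean ± SEM; two-way ANOVA with Bonferroni test.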

[8] = target: Cannabinoid receptor 1 (Mus musculus) (UniProt P47746); test: Neutral antagonist activity at CB1 receptor in mouse N1E-115 cells assessed as inhibition of WIN 55,212-2-induced ERK1/2 phosphorylation at 125 to 500 nM treated 5 mins prior to WIN 55,212-2 challenge by Western blot analysis; type: cell-based; procedure, shortened: as §1
Mus musculus [9] = test: Reduction of food intake in fasted C57Bl6/J mouse at 10 to 20 mg/kg, ip administered 15 mins prior to food presentation measured for 2 hrs; type: functional, organism-based
Procedure, shortened: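 C57Bl6/J mice (20-25 g), housed singly on a reverse light-dark cycle and fasted 18 h. Dosed ip at 10 and 20 mg/kg in saline with Tween 80 and ethanol (each 2.5 wt%). Weighed food presented 15 min later; intake followed over 3 h. Mean ± SEM; two-way ANOVA with Bonferroni post hoc versus vehicle.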

Mus musculus [10] = test: Toxicity in C57Bl6/J mouse assessed as locomotion blockage at 20 mg/kg, ip; type: organism-based; parameters: dose 20 mg/kg, route intraperitoneal; details: in vivo
Procedure, shortened: (§3)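 Fasted C57Bl6/J mice from the food-intake test were given 20 mg/kg ip in saline with Tween 80 and ethanol (each 2.5 wt%).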

Mus musculus [11] = test: Increase in food intake in fasted C57Bl6/J mouse at 3 to 10 mg/kg, ip administered 15 mins prior to food presentation measured after 3 hrs; type: functional, organism-based
[12] = target: Cannabinoid receptor 1 (Mus musculus) (UniProt P47746); details: N1E-115, 1 uM
Mus musculus [13] = test: Toxicity in C57Bl6/J mouse assessed as mortality at 20 mg/kg, ip; type: organism-based; parameters: dose 20 mg/kg, route intraperitoneal; details: in vivo; procedure, shortened: as §3
Mus musculus [14] = test: Reduction of food intake in fasted C57Bl6/J mouse at 3 to 10 mg/kg, ip administered 15 mins prior to food presentation measured after 1 hr; type: functional, organism-based; procedure, shortened: as §2
Mus musculus [15] = test: Reduction of food intake in fasted C57Bl6/J mouse at 10 to 20 mg/kg, ip administered 15 mins prior to food presentation measured after 2 to 3 hrs; type: functional, organism-based; procedure, shortened: as §2
Mus musculus [16] = test: Toxicity in C57Bl6/J mouse assessed as observable adverse events at 20 mg/kg, ip; type: organism-based; parameters: dose 20 mg/kg, route intraperitoneal; details: in vivo

Chain of Cannabinoid receptor 1 (Mus musculus) (P47746 whole entry): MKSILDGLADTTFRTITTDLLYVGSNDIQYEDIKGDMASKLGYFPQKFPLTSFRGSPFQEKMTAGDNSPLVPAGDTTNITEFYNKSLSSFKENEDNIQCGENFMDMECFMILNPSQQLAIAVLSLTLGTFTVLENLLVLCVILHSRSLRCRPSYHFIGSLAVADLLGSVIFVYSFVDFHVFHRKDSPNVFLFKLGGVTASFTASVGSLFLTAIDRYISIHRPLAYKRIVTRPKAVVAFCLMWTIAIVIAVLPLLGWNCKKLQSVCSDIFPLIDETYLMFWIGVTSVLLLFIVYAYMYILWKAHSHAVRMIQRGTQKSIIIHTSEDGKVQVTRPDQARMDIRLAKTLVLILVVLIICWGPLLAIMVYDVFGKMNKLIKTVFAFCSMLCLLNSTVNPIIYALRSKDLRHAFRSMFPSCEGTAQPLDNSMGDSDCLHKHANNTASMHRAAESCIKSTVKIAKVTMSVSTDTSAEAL
Chain of Cannabinoid receptor 1 (P47746 whole entry): as above
Chain of Cannabinoid receptor 1 (Homo sapiens) (P21554 whole entry): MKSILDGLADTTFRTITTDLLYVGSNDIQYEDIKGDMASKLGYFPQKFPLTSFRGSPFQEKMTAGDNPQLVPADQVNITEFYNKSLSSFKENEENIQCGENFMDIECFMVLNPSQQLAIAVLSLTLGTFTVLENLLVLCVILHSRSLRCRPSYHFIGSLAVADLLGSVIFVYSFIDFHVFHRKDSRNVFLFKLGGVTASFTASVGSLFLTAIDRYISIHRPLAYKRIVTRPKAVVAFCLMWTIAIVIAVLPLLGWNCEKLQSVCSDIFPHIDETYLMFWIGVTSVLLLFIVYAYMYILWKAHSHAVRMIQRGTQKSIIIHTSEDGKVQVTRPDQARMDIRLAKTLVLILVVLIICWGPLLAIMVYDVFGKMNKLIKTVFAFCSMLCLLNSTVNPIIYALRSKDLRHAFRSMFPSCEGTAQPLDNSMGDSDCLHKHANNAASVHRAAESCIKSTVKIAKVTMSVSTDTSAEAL
Chain of Cannabinoid receptor 2 (P47936 whole entry): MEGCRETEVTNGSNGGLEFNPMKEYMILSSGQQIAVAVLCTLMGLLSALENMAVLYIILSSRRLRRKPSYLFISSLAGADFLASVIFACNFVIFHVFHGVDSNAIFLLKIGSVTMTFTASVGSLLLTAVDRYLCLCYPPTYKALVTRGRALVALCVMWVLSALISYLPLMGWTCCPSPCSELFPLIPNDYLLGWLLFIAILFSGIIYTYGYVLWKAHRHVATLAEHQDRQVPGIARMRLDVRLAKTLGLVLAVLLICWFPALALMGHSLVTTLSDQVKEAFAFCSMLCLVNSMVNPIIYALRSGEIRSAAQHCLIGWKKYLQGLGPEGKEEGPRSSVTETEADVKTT

Compound	Activity [1]	Activity [2]	Ratio Ki (Mus musculus [3])	Ki (Cannabinoid receptor 1) [nM]	inhibition [4]	Ki (Cannabinoid receptor 2) [nM]	Intrinsic activity [5]	Intrinsic activity [6]	Activity (Mus musculus [7])	inhibition [8]	Activity (Mus musculus [9])	Activity (Mus musculus [10])	Activity (Mus musculus [11])	inhibition [12]	Activity (Mus musculus [13])	Activity (Mus musculus [14])	Activity (Mus musculus [15])	Activity (Mus musculus [16])
Cc1c(C(NN2CCCCC2)C(F)(F)F)nn(-c2ccc(Cl)cc2Cl)c1-c1ccc(Cl)cc1 (racemic)	inactive	Active	< 0.057	287	Active	> 5000	inactive											
Cc1c(/C(F)=C\C2CCCCC2)nn(-c2ccc(Cl)cc2Cl)c1-c1ccc(Cl)cc1		Active	0.103	412		4000	inactive											
Cc1c(C(O)CC2CCCCC2)nn(-c2ccc(Cl)cc2Cl)c1-c1ccc(Cl)cc1 (racemic)	inactive	Active			Active	4200	inactive	inactive	Active									
Cc1c(/C=C/C2CCCCC2)nn(-c2ccc(Cl)cc2Cl)c1-c1ccc(Cl)cc1	inactive	Active	0.003	11.2		3800	inactive			Active	Active							
Cc1c(C(=O)NN2CCCCC2)nn(-c2ccc(Cl)cc2Cl)c1-c1ccc(Cl)cc1 [RIMONABANT]	inactive											Toxic	Active	Active	Toxic	Active		
Cc1c(C(=O)CC2CCCCC2)nn(-c2ccc(Cl)cc2Cl)c1-c1ccc(Cl)cc1	inactive	Active	0.021	46.1		2230		inactive	Active	Active								
Cc1c(/C(F)=C/C2CCCCC2)nn(-c2ccc(Cl)cc2Cl)c1-c1ccc(Cl)cc1	inactive	Active	0.013	25.8		1950	inactive	inactive		Active							Active	Non-toxic
